Values after ≈ are worked out from the molar mass of the structure shown. Active and inactive are the calls of the source. The rule behind the calls is not given here.
Legend:
[1] = tested on: Rattus norvegicus; experiment: Antiinflammatory activity in albino rat assessed as inhibition of carrageenan-induced paw edema at 100 mg/kg, po administered 1 hr prior to carrageenan-challenge measured after 3 hrs relative to control; type: functional
Outline: (§1)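 Charles Foster albino rats of either sex (150–200 g, pregnant females excluded), six per group, dosed orally; 1 h later 0.2 mL of 1% carrageenan in 0.9% NaCl injected into right hind paw subplantar tissue. Paw volume read by plethysmometer at injection and 3 h later. Control group received carrageenan only. % inhibition = 1–Dt/Dc×100. Mean ± S.D.; one-way ANOVA with Tukey's test.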

[2] = tested on: HeLa; experiment: Cytotoxicity against human HeLa cells at 100 ug/ml […] by MTT assay; type: cell-based
[3] = tested on: BT-549; experiment: Cytotoxicity against human BT549 cells at 100 ug/ml […] by MTT assay; type: cell-based
[4] = tested on: BT-549; experiment: Cytotoxicity against human BT549 cells after 24 hrs by MTT assay; type: functional, cell-based; conditions: BT-549, 24 h
[5] = Antitumor activity against mouse EAC […] Swiss albino mouse assessed as increase in life span at 100 mg/kg, ip relative to vehicle-treated control; type: functional, Ehrlich; conditions: route intraperitoneal
Outline: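 Female Swiss albino mice (6–8 weeks), six per group, inoculated i.p. on day 0 with 1×10⁶ viable EAC cells from donor ascites. Drug suspended in 0.25% CMC, given i.p. at 0.1 ml/10 g on days 10–14. Survival was monitored twice daily for 44 days. ILS(%) = [(MST treated/MST control) − 1]×100, where MST is total days survived divided by the number of animals.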

[6] = Antitumor activity against mouse EAC […] Swiss albino mouse assessed as change in body weight at 100 mg/kg, ip administered everyday from day 10 to day 14 measured on day 12 (reference value: 22.03 +/- 1.67%); type: functional, Ehrlich; conditions: route intraperitoneal
[7] = tested on: COLO 205; experiment: Induction of apoptosis in human COLO205 cells assessed as late apoptotic cells at IC50 after 48 hrs by acridine orange-ethidium bromide staining assay; type: functional, cell-based
Outline: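 COLO-205 cells seeded at 10⁵ cells/ml, grown 24 h, then treated at IC₅₀ dose for 48 h. Floating and trypsinized adherent cells pooled, spun at 129 g for 5 min and washed in PBS. Stained with 1:1 acridine orange/ethidium bromide and viewed by fluorescence microscopy at 400x (green viable, orange-red apoptotic).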

[8] = tested on: ACHN; experiment: Cytotoxicity against human ACHN cells […] by MTT assay; type: functional, cell-based
[9] = tested on: COLO 205; experiment: Induction of apoptosis in human COLO205 cells assessed as karyopyknosis at IC50 after 48 hrs by Hoechst 33258 staining-based inverted microscopic analysis; type: functional, cell-based
Outline: (§2)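 COLO-205 cells seeded at 10⁵ cells/ml and grown to 70-80% confluency. Treated at IC₅₀ dose for 48 h. Fixed in 4% formaldehyde for 30 min at room temperature, stained with Hoechst 33258 for 15 min, washed three times with PBS. Imaged by inverted fluorescence microscope (excitation 340-380 nm, emission 465 nm) at 400x and scored for nuclear morphology.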

[10] = tested on: HeLa; experiment: Cytotoxicity against human HeLa cells after 24 hrs by MTT assay; type: functional, cell-based
[11] = Antitumor activity against mouse EAC […] Swiss albino mouse assessed as change in body weight at 100 mg/kg, ip administered on day 10 measured on day 15 (reference value: 22.03 +/- 1.67%); type: functional, Ehrlich; conditions: route intraperitoneal
[12] = tested on: COLO 205; experiment: Induction of apoptosis in human COLO205 cells assessed as zeiosis at IC50 after 48 hrs by Hoechst 33258 staining-based inverted microscopic analysis; type: functional, cell-based; outline: as §2
[13] = tested on: COLO 205; experiment: Cytotoxicity against human COLO205 cells […] by MTT assay; type: functional, cell-based
[14] = tested on: COLO 205; experiment: Induction of apoptosis in human COLO205 cells assessed as nuclear fragmentation at IC50 after 48 hrs by Hoechst 33258 staining-based inverted microscopic analysis; type: functional, cell-based; outline: as §2
[15] = tested on: COLO 205; experiment: Inhibition of NF-kappaB in human COLO205 cells assessed as Bcl-2 down regulation at IC50 after 48 hrs by RT-PCR analysis; type: cell-based
Outline: (§3)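 About 4x10⁶ COLO-205 cells/well treated at IC₅₀ dose for 48 h. Total RNA extracted with TRI Reagent and quantified. Bcl-2 and Bax measured by RT-PCR against GAPDH (40 cycles: 94 °C, 55 °C, 72 °C). Products run on 1.5% agarose gel and quantified by band densitometry.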

[16] = tested on: COLO 205; experiment: Inhibition of NF-kappaB in human COLO205 cells assessed as Bax up-regulation at IC50 after 48 hrs by RT-PCR analysis; type: cell-based; outline: as §3
[17] = tested on: Rattus norvegicus; experiment: Antiinflammatory activity in albino rat assessed as inhibition of carrageenan-induced paw edema at 10 mg/kg, po administered 1 hr prior to carrageenan-challenge measured after 3 hrs relative to control; type: functional; outline: as §1

Row | Compound | inhibition in vivo at 100 mg/kg [1] [%] | Activity [2] [%] | Activity [3] [%] | other results
1 | Cc1cc(=O)[nH]c2cc(N3C(=O)CSC3c3ccc(Cl)cc3)ccc12 (centres undefined) | 13 | 20.198 | 46.201 | 
2 | Cc1cc(=O)[nH]c2cc(N3C(=O)CSC3c3ccc([N+](=O)[O-])cc3)ccc12 (centres undefined) | 25.2 | 54.851 | 40.478 | 
3 | Cc1cc(=O)[nH]c2cc(N3C(=O)CSC3c3cccc(O)c3)ccc12 (centres undefined) | 14.3 | 71.485 | 18.522 | 
4 | Cc1cc(=O)[nH]c2cc(N3C(=O)CSC3c3ccccc3O)ccc12 (centres undefined) | 16.4 | 43.168 | 44.328 | 
5 | Cc1cc(=O)[nH]c2cc(N3C(=O)CSC3c3ccc(Br)o3)ccc12 (centres undefined) | 23.3 | 31.332 | 42.357 | 
6 | Cc1cc(=O)[nH]c2cc(N3C(=O)CSC3c3cccnc3)ccc12 (centres undefined) | 6.81 | 34.851 | 29.032 | 
7 | Cc1cc(=O)[nH]c2cc(N3C(=O)CSC3c3ccc(F)cc3)ccc12 (centres undefined) | 19 | 14.231 | 43.311 | 
8 | Cc1cc(=O)[nH]c2cc(N3C(=O)CSC3c3ccccc3Br)ccc12 (centres undefined) | 14 | 44.279 | 38.709 | 
9 | Cc1cc(=O)[nH]c2cc(N3C(=O)CSC3c3cccc(Br)c3)ccc12 (centres undefined) | 22.7 | 56.633 | 40.062 | 
10 | Cc1cc(=O)[nH]c2cc(N3C(=O)CSC3c3ccncc3)ccc12 (centres undefined) | 7.62 | 20.343 | 22.176 | 
11 | COc1ccc(C2SCC(=O)N2c2ccc3c(C)cc(=O)[nH]c3c2)cc1OC (centres undefined) | 20.6 | 30.492 | 31.737 | 
12 | Cc1cc(=O)[nH]c2cc(N3C(=O)CSC3N3CCCCC3)ccc12 (centres undefined) | 2.77 | 29.394 | 31.949 | 
13 | Cc1cc(=O)[nH]c2cc(N3C(=O)CSC3c3ccccc3)ccc12 (centres undefined) | 17.8 | 74.85 | 71.578 | IC50 [4]: 39.3 µg/mL (≈ 117 µM); Activity [5]: 60.57%; MST [5]: 29.16 days; Activity [6]: 10.65%; Activity [7]: Active; IC50 [8]: 78.9 µg/mL (≈ 234 µM); Activity [9]: Active; IC50 [10]: 35.1 µg/mL (≈ 104 µM); Activity [11]: 5.93%; Activity [12]: Active; IC50 [13]: 31.4 µg/mL (≈ 93.3 µM); Activity [14]: Active; inhibition [15]: Active; inhibition [16]: Active
14 | COc1cc(C2SCC(=O)N2c2ccc3c(C)cc(=O)[nH]c3c2)ccc1O (centres undefined) | 12.4 | 41.028 | 54.11 | 
15 | Cc1ccc(C2SCC(=O)N2c2ccc3c(C)cc(=O)[nH]c3c2)s1 (centres undefined) | 15.8 | 31.485 | 22.023 | 
16 | Cc1cc(=O)[nH]c2cc(N3C(=O)CSC3c3ccc(O)cc3)ccc12 (centres undefined) | 22.9 | 68.91 | 42.143 | 
17 | Cc1cc(=O)[nH]c2cc(N3C(=O)CSC3c3ccccn3)ccc12 (centres undefined) | 7.5 | 20 | 18.028 | 

Row | Compound | inhibition in vivo at 100 mg/kg [1] [%] | Activity [2] [%] | Activity [3] [%] | other results
18 | Cc1cc(=O)[nH]c2cc(N3C(=O)CSC3N3CCOCC3)ccc12 (centres undefined) | 1.75 | 23.662 | 25.274 | 
19 | Cc1cc(=O)[nH]c2cc(N3C(=O)CSC3c3ccc(N(C)C)cc3)ccc12 (centres undefined) | 13.3 | 33.267 | 29.327 | 
20 | Cc1cc(=O)[nH]c2cc(N3C(=O)CSC3c3cccc(F)c3)ccc12 (centres undefined) | 23.6 | 52.738 | 50.052 | 
21 | Cc1cc(=O)[nH]c2cc(N3C(=O)CSC3c3cccs3)ccc12 (centres undefined) | 18.6 | 83.762 | 63.163 | IC50 [4]: 43 µg/mL (≈ 126 µM); Activity [5]: 77.09%; MST [5]: 32.16 days; Activity [6]: 6.66%; Activity [7]: Active; IC50 [8]: 44.7 µg/mL (≈ 131 µM); Activity [9]: Active; IC50 [10]: 27.1 µg/mL (≈ 79 µM); Activity [11]: 3.86%; Activity [12]: Active; IC50 [13]: 20.7 µg/mL (≈ 60.6 µM); Activity [14]: Active; inhibition [15]: Active; inhibition [16]: Active
22 | Cc1cc(=O)[nH]c2cc(N3C(=O)CSC3c3ccc(Br)cc3)ccc12 (centres undefined) | 12.4 | 65.742 | 42.663 | 
23 | Cc1cc(=O)[nH]c2cc(N3C(=O)CSC3c3ccccc3F)ccc12 (centres undefined) | 20.4 | 59.6 | 40.062 | 
24 | Cc1ccc(C2SCC(=O)N2c2ccc3c(C)cc(=O)[nH]c3c2)o1 (centres undefined) | 10.1 | 27.453 | 31.114 | 
25 | Cc1cc(=O)[nH]c2cc(N3C(=O)CSC3c3ccccc3[N+](=O)[O-])ccc12 (centres undefined) | 24.1 | 28.316 | 44.953 | 
26 | O=c1[nH]cc(F)c(=O)[nH]1 [FLUOROURACIL] |  |  |  | IC50 [8]: 9.87 µg/mL (≈ 75.9 µM); IC50 [13]: 4.56 µg/mL (≈ 35.1 µM)
27 | COc1ccc(C2SCC(=O)N2c2ccc3c(C)cc(=O)[nH]c3c2)cc1 (centres undefined) | 21.4 | 47.326 | 39.334 | 
28 | Cc1cc(=O)[nH]c2cc(N3C(=O)CSC3c3cccc(Cl)c3)ccc12 (centres undefined) | 23.3 | 44.158 | 44.849 | 
29 | Cc1cc(=O)[nH]c2cc(N3C(=O)CSC3c3ccco3)ccc12 (centres undefined) | 5.16 | 41.188 | 49.658 | 
30 | Cc1cc(=O)[nH]c2cc(N3C(=O)CSC3c3ccccc3Cl)ccc12 (centres undefined) | 14.5 | 52.496 | 61.394 | 
31 | Cc1cc(=O)[nH]c2cc(N3C(=O)CSC3c3ccc(Br)s3)ccc12 (centres undefined) | 24 | 33.267 | 52.34 | 
32 | Cc1cc(=O)[nH]c2cc(N3C(=O)CSC3/C=C/c3ccccc3)ccc12 (centres undefined) | 20.8 | 42.057 | 38.837 | 
33 | COc1ccc2c(c1)c(CC(=O)O)c(C)n2C(=O)c1ccc(Cl)cc1 [INDOMETHACIN] |  |  |  | inhibition in vivo at 10 mg/kg [17]: 33.2%

From ChEMBL document CHEMBL2375332, “Novel quinolone substituted thiazolidin-4-ones as anti-inflammatory, anticancer agents: design, synthesis and biological screening” (Eur J Med Chem, 2013)
